# Test results published in ChEMBL document CHEMBL1153389, “Identification of novel antibacterial peptides by chemoinformatics and machine learning” (2009).
# Test system: Pseudomonas aeruginosa
# Experiment: Antimicrobial activity against Pseudomonas aeruginosa H1001 expressing luciferase gene assessed as ratio antimicrobial IC50 for drug to Bac2A peptide by luminescence assay
# Assay type: functional
# Procedure, shortened: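 Peptides are made by SPOT synthesis on cellulose, cleaved, and the spots placed in plate wells. Overnight P. aeruginosa H1001 (fliC::luxCDABE) is diluted 1:500 in 100 mM Tris-HCl pH 7.3 with 20 mM glucose and added to the wells. After 30 min, serial dilutions (8 rows) are made. Luminescence is read at 4 h. IC50 is taken from a sigmoid fit and expressed relative to Bac2A run in the same series.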
row,Compound,Ratio IC50
1,H-RVWFKRRWW-OH,0.26
2,H-KWWRWWRKW-OH,0.2
3,H-NKTGYRWRN-OH,8.33
4,H-WGRTRWSSR-OH,9.64
5,H-GRRVMNQKR-OH,9.83
6,H-KFWWWNYLK-OH,1.81
7,N=C(N)NCCC[C@H](NC(=O)[C@H](CCCCN)NC(=O)[C@H](CCCNC(=N)N)NC(=O)[C@@H](N)CCCNC(=N)N)C(=O)N[C@@H](Cc1c[nH]c2ccccc12)C(=O)N[C@@H](Cc1c[nH]c2ccccc12)C(=O)N[C@@H](Cc1c[nH]c2ccccc12)C(=O)N[C@@H](Cc1c[nH]c2ccccc12)C(=O)N[C@@H](Cc1c[nH]c2ccccc12)C(=O)O,0.43
8,H-RHWKTWWKR-OH,0.95
9,H-IRRRKKRIK-OH,6.42
10,H-KNRGRWFSH-OH,9.79
11,H-RKIWWWRIR-OH,0.59
12,H-RRVQRGKWW-OH,6.3
13,H-GVRVQRNSK-OH,25
14,H-WRRWWKWWR-OH,0.23
15,H-IKRWWWRRW-OH,0.22
16,H-GWGGKRRNF-OH,7.38
17,H-KRWLTWRFR-OH,0.54
18,H-RWIGVIIKY-OH,2.24
19,H-ATWIWVFRR-OH,4.88
20,H-IRQWWRRWW-OH,0.5
21,H-QRNKGLRHH-OH,8.76
22,H-RWRIKRWWW-OH,0.12
23,H-KRKIWWWIR-OH,0.28

row,Compound,Ratio IC50
1,H-IRMWVKRWR-OH,0.61
2,H-RRRKTWYWW-OH,0.32
3,H-LVFRKYWKR-OH,0.99
4,H-KWWLVWKRK-OH,0.23
5,H-RWWIRKWWR-OH,0.21
6,H-ANRWGRGIR-OH,10.8
7,H-RVFVKIRMK-OH,0.72
8,H-RWWLKIRKW-OH,0.18
9,H-KRFWIWFWR-OH,3.04
10,H-IRWWKRWWR-OH,0.21
11,H-LRFILWWKR-OH,0.88
12,H-RVRWWKKRW-OH,0.27
13,H-GWKILRKRK-OH,2.74
14,H-IKRVKRRKR-OH,2.93
15,H-TRGWSLGTR-OH,12.15
16,H-SFNWKRSGK-OH,25
17,H-GRNGWYRIN-OH,10.74
18,H-SKNVRTWRQ-OH,7.06
19,H-RVWRNGYSR-OH,10.24
20,H-RRWFVKWWY-OH,0.52
21,H-KRKLIRWWW-OH,0.23
22,H-GMRRWRGKN-OH,6.05
23,H-WGKRRGWNT-OH,7.91

row,Compound,Ratio IC50
1,H-WRWYWWKKR-OH,0.22
2,H-IRRRKWWWW-OH,0.21
3,H-AWKIKKGRI-OH,3.59
4,H-IRKKRRRWT-OH,6.59
5,H-SWYRTRKRV-OH,6.66
6,H-VKRYYWRWR-OH,1.23
7,H-KRWWWWWKR-OH,0.22
8,H-IWKRWRKRL-OH,0.33
9,H-RIKVIWWWR-OH,0.51
10,H-KKRWVWVIR-OH,0.35
11,H-HGVWGNRKR-OH,7.95
12,H-WRNRKVVWR-OH,6.79
13,H-FVVMKRIVW-OH,5.38
14,H-KRWWRKWWR-OH,0.15
15,H-RWILWWWRI-OH,25
16,H-GKRVWGRGR-OH,8.2
17,H-GVRSWSQRT-OH,8.5
18,H-TRKVWWWRW-OH,0.76
19,H-RWKIFIRWW-OH,1.82
20,H-WVKVWKYTW-OH,5.64
21,H-RKWMGRFLM-OH,4.38
22,H-WRWRWWKRW-OH,0.28
23,H-IRKWRRWWK-OH,0.41

row,Compound,Ratio IC50
1,H-LRWRWWKIK-OH,0.26
2,H-RLVHWIRRV-OH,2.62
3,H-KRWWIRWWR-OH,0.21
4,H-GWNTMGRRW-OH,6.32
5,H-KRWRWWRWW-OH,0.28
6,H-RWWRKWWIR-OH,0.24
7,H-RQNGVWRVF-OH,8.26
8,H-ATRKGYSKF-OH,25
9,H-VSGNWRGSR-OH,8.54
10,H-RWRGIVHIR-OH,4.93
11,H-IKRWWRWWR-OH,0.23
12,H-RKRWLWRWW-OH,0.25
13,H-AFRGSRHRM-OH [AFRGSRHRM],11.36
14,H-WVRFVYRYW-OH,2.15
15,H-KRWWWVWKR-OH,0.36
16,H-GGRGTRWHG-OH,8.6
17,H-RWRIKFKRW-OH,0.26
18,H-SSGVRWSWR-OH,8.16
19,H-RKWWRWWRW-OH,0.31
20,H-GRRWGMGVR-OH,7.75
21,H-WRWWKWWRR-OH,0.23
22,H-KIRRKVRWG-OH,10.55
23,H-IRGRIIFWV-OH,0.44

row,Compound,Ratio IC50
1,H-IRRRWWWIV-OH,0.23
2,H-RGKYIRWRK-OH,3.83
3,H-KRWWKWIRW-OH,0.04
4,H-RKRTKVTWI-OH,5.11
5,H-KRWWKWWRR-OH,0.13
6,H-RLKKVRWWW-OH,0.34
7,H-WSQNVRTRI-OH,5.71
8,H-NRRNGQMRR-OH,8.41
9,H-RRWWMRWWV-OH,0.33
10,H-RRKWWWRWW-OH,0.27
11,H-RGRRQIGKF-OH,8.51
12,H-RWRRWKWWW-OH,0.4
13,H-KFRKRVWWW-OH,0.3
14,H-WHGGQKWRK-OH,8.5
15,H-IWIWRKLRW-OH,0.46
16,H-MINRVRLRW-OH,2.77
17,H-KRRRIWWWK-OH,0.4
18,H-RRWWHLWRK-OH,0.38
19,H-KNNRRWQGR-OH,6.45
20,H-WIRKRSRIF-OH,3.39
21,H-GRQISWGRT-OH,8.04
22,H-KWWKIWWKR-OH,0.2
23,H-AMLGGRQWR-OH,6.75

row,Compound,Ratio IC50
1,H-ARGKSIKNR-OH,8.35
2,H-WGGHKRRGW-OH,6.19
3,H-RRRWWWIIV-OH,0.85
4,H-IWKRWWRRW-OH,0.24
5,H-WGRGGWTNR-OH,25
6,H-RIWYWYKRW-OH,0.36
7,H-RWRWWKRWY-OH,0.2
8,H-GGIRRLRWY-OH,1.16
9,H-RKWRWRWLK-OH,0.31
10,H-IVVRVWVVR-OH,3.5
11,H-WHGVRWWKW-OH,2.5
12,H-RWWRWRKWW-OH,0.28
13,H-RKVRWKIRV-OH,0.32
14,H-RRRKWWIWG-OH,0.57
15,H-RWYRKRWSW-OH,0.7
16,H-GSRRFGWNR-OH,8.1
17,H-GRIGGKNVR-OH,9.12
18,H-VRIVRVRIR-OH,2.22
19,H-KWRRWKRWW-OH,0.15
20,H-RWFRWWKRW-OH,0.26
21,H-ILRVISKRR-OH,25
22,H-WHYRSQVGR-OH,6.65
